Laboratory results reported in ChEMBL document CHEMBL1121537, “Anticoccidial derivatives of 6-azauracil. 3. Synthesis, high activity, and short plasma half-life of 1-phenyl-6-azauracils containing sulfonamide substituents” (J Med Chem, 1980).

Legend:
Eimeria tenella [1] = assay: Minimum effective concentration required to prevent formation of detectable lesions in Eimeria tenella infected leghorn cockerels.; assay type: functional; conditions: read-out: MEC
Method in brief: (§1)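 Leghorn cockerels infected with Eimeria tenella, screened by a modified version of a published screening method. The minimum effective concentration, in ppm, is the lowest level that prevents detectable lesions.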

Gallus gallus [2] = assay: Plasma level measured 3h after oral administration of 4-5 mg/kg body weight in young cockerels; assay type: functional, organism-based
Method in brief: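 Young cockerels, about 10 days old, given 4-5 mg/kg body weight orally; drug level in plasma measured 3 h after dosing, in mcg/mL.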

[3] = Half life in plasma of young cockerels; assay type: ADME, organism-based, Gallus gallus; conditions: male, chicken
Method in brief: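 Plasma half-life in young cockerels, about 10 days old, determined by a previously described method.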

Eimeria acervulina [4] = assay: The compound was evaluated for the variations in the vulnerability to Eimeria acervulina; assay type: functional; conditions: read-out: MEC
Eimeria necatrix = assay: The compound was evaluated for the variations in the vulnerability to Eimeria necatrix; assay type: functional; conditions: read-out: MEC
Eimeria tenella [5] = assay: The compound was evaluated for the variations in the vulnerability to Eimeria tenella; assay type: functional; conditions: read-out: MEC
Eimeria brunetti = assay: The compound was evaluated for the variations in the vulnerability to Eimeria brunetti; assay type: functional; conditions: read-out: MEC
Gallus gallus [6] = assay: Plasma level measured 3h after oral administration of 4-5 mg/kg body weight in older birds; assay type: functional, organism-based
Method in brief: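 Older birds, about 9-10 weeks old, given 4-5 mg/kg body weight orally; drug level in plasma measured 3 h after dosing, in mcg/mL.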

[7] = Half life in plasma of older birds; assay type: ADME, organism-based, Gallus gallus; conditions: chicken
Method in brief: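 Plasma half-life in older birds, about 9-10 weeks old, determined by a previously described method.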

Gallus gallus [8] = species: Gallus gallus; assay: The compound was evaluate for the minimum amount required to prevent formation of detectable disease lesions against Eimeria tenella infections.; assay type: functional; method in brief: as §1
Eimeria maxima = assay: The compound was evaluated for the variations in the vulnerability to Eimeria maxima; assay type: functional; conditions: read-out: MEC
Eimeria acervulina [9] = assay: The compound was evaluated for the variations in the vulnerability to Eimeria acervulina; value ranges from 15-30; assay type: functional; conditions: read-out: MEC
Eimeria tenella [10] = assay: The compound was evaluated for the variations in the vulnerability to Eimeria tenella,; assay type: functional; conditions: read-out: MEC
Gallus gallus [11] = species: Gallus gallus; assay: Minimum effective concentration required to prevent formation of detectable lesions in Eimeria tenella infected leghorn cockerels; assay type: functional; method in brief: as §1
Gallus gallus [12] = species: Gallus gallus; assay: Minimum effective concentration required to prevent formation of detectable lesions in Eimeria tenella infected leghorn cockerels; Value ranges from 60-120; assay type: functional; method in brief: as §1
Gallus gallus [13] = species: Gallus gallus; assay: Minimum effective concentration required to prevent formation of detectable lesions in Eimeria tenella infected leghorn cockerels; value ranges from 15 to 30; assay type: functional; method in brief: as §1

Row | Structure (SMILES) | minimal effective concentration (Eimeria tenella [1]) [µg/mL] | other results
1 | CN(c1ccccc1)S(=O)(=O)c1ccc(-n2ncc(=O)[nH]c2=O)cc1Cl | > 250 | –
2 | O=c1cnn(-c2ccc(S(=O)(=O)N3CCSCC3)c(Cl)c2)c(=O)[nH]1 | 60 | –
3 | CCCN(CCC)S(=O)(=O)c1ccc(-n2ncc(=O)[nH]c2=O)cc1Cl | > 250 | –
4 | O=c1cnn(-c2ccc(S(=O)(=O)N3CCC(Cc4ccccc4)CC3)c(Cl)c2)c(=O)[nH]1 | > 250 | –
5 | Cc1cc(-n2ncc(=O)[nH]c2=O)cc(C)c1S(=O)(=O)N1CCOCC1 | 15 | Plasma level (Gallus gallus [2]): 0.95 µg/mL; half-life [3]: 1.5 h; minimal effective concentration (Eimeria acervulina [4]): 50 µg/mL; minimal effective concentration (Eimeria necatrix): 15 µg/mL; minimal effective concentration (Eimeria tenella [5]): 15 µg/mL; minimal effective concentration (Eimeria brunetti): 30 µg/mL
6 | O=c1cnn(-c2ccc(S(=O)(=O)N3CCCCC3)c(Cl)c2)c(=O)[nH]1 | 250 | –
7 | Cc1cc(Cl)cc(NS(=O)(=O)c2ccc(-n3ncc(=O)[nH]c3=O)cc2Cl)c1 | > 250 | –
8 | O=c1cnn(-c2cc(Cl)cc(Cl)c2)c(=O)[nH]1 | 4 | Plasma level (Gallus gallus [2]): 14.5 µg/mL; half-life [3]: 56 h; Plasma level (Gallus gallus [6]): 24.3 µg/mL; half-life [7]: 150 h
9 | O=c1cnn(-c2ccc(S(=O)(=O)N3CCOCC3)cc2)c(=O)[nH]1 | > 250 | –
10 | O=c1cnn(-c2cc(Cl)c(S(=O)(=O)N3CCOCC3)c(Cl)c2)c(=O)[nH]1 | – | MEC (Gallus gallus [8]): 30 p.p.m.; minimal effective concentration (Eimeria acervulina [4]): 30 µg/mL; minimal effective concentration (Eimeria tenella [5]): 15 µg/mL
11 | COc1c(Cl)cc(-n2ncc(=O)[nH]c2=O)cc1Cl | 250 | half-life [3]: 2 h
12 | O=c1cnn(-c2cccc(Cl)c2)c(=O)[nH]1 | 120 | –
13 | COCCN(CCOC)S(=O)(=O)c1c(C)cc(-n2ncc(=O)[nH]c2=O)cc1C | 250 | –
14 | O=c1cnn(-c2ccc(S(=O)(=O)NC3CCCCCCC3)c(Cl)c2)c(=O)[nH]1 | > 250 | –
15 | O=c1cnn(-c2cc(Cl)c(N3CCOCC3)c(Cl)c2)c(=O)[nH]1 | – | MEC (Gallus gallus [8]): 15 p.p.m.; minimal effective concentration (Eimeria maxima): 15 µg/mL; minimal effective concentration (Eimeria acervulina [9]): 30 µg/mL; minimal effective concentration (Eimeria tenella [10]): 15 µg/mL
16 | O=c1cnn(-c2ccc(S(=O)(=O)NC3CCCCC3)c(Cl)c2)c(=O)[nH]1 | > 500 | –
17 | Cc1cc(-n2ncc(=O)[nH]c2=O)cc(Cl)c1S(=O)(=O)N1CCOCC1 | 10 | Plasma level (Gallus gallus [2]): 0.38 µg/mL; half-life [3]: 1 h; minimal effective concentration (Eimeria acervulina [4]): 60 µg/mL; minimal effective concentration (Eimeria tenella [5]): 10 µg/mL
18 | O=c1cnn(-c2ccc(S(=O)(=O)N3CCCC3)c(Cl)c2)c(=O)[nH]1 | 250 | –
19 | CCN(CC)S(=O)(=O)c1c(C)cc(-n2ncc(=O)[nH]c2=O)cc1Cl | 250 | –
20 | Cc1cc(-n2ncc(=O)[nH]c2=O)ccc1S(=O)(=O)N(C)C1CCCC1 | > 120 | –
21 | NS(=O)(=O)c1ccc(-n2ncc(=O)[nH]c2=O)cc1Cl | > 120 | –
22 | NS(=O)(=O)c1ccc(NS(=O)(=O)c2ccc(-n3ncc(=O)[nH]c3=O)cc2)cc1 | 500 | –

Row | Structure (SMILES) | minimal effective concentration (Eimeria tenella [1]) [µg/mL] | other results
23 | Cc1cccc(-n2ncc(=O)[nH]c2=O)c1 | – | MEC (Gallus gallus [11]): >120 p.p.m.
24 | CN(C)S(=O)(=O)c1ccc(-n2ncc(=O)[nH]c2=O)cc1Cl | 250 | –
25 | Cc1cc(-n2ncc(=O)[nH]c2=O)cc(Cl)c1S(=O)(=O)N(C)C | 60 | –
26 | Cc1cc(-n2ncc(=O)[nH]c2=O)cc(C)c1S(=O)(=O)N(C)C | 60 | –
27 | C=CCN(CC=C)S(=O)(=O)c1ccc(-n2ncc(=O)[nH]c2=O)cc1Cl | 250 | –
28 | O=c1cnn(-c2ccc(S(=O)(=O)N3CCCCC3)cc2)c(=O)[nH]1 | 250 | –
29 | CN(CCO)S(=O)(=O)c1ccc(-n2ncc(=O)[nH]c2=O)cc1Cl | > 120 | –
30 | CCOC(CN(CC(OCC)OCC)S(=O)(=O)c1ccc(-n2ncc(=O)[nH]c2=O)cc1Cl)OCC | 250 | –
31 | CCCCN(CC#N)S(=O)(=O)c1ccc(-n2ncc(=O)[nH]c2=O)cc1Cl | > 120 | –
32 | O=c1cnn(-c2ccc(S(=O)(=O)N3CCC(O)CC3)c(Cl)c2)c(=O)[nH]1 | > 250 | –
33 | Cc1cc(-n2ncc(=O)[nH]c2=O)ccc1S(=O)(=O)N1CCN(C=O)CC1 | 500 | –
34 | O=c1cnn(-c2cc(Br)c(S(=O)(=O)N3CCOCC3)c(Br)c2)c(=O)[nH]1 | > 30 | –
35 | CN(Cc1ccc(Cl)cc1)S(=O)(=O)c1ccc(-n2ncc(=O)[nH]c2=O)cc1Cl | 500 | –
36 | Cc1cc(-n2ncc(=O)[nH]c2=O)cc(C)c1S(=O)(=O)N1CCCC1 | 60 | –
37 | CCOC(=O)N1CCN(S(=O)(=O)c2ccc(-n3ncc(=O)[nH]c3=O)cc2Cl)CC1 | > 250 | –
38 | CCN(C(C)C)S(=O)(=O)c1ccc(-n2ncc(=O)[nH]c2=O)cc1C | 500 | –
39 | Cc1ccc(NS(=O)(=O)c2ccc(-n3ncc(=O)[nH]c3=O)cc2Cl)cc1Cl | > 250 | –
40 | O=c1cnn(-c2ccc(S(=O)(=O)Cl)cc2)c(=O)[nH]1 | > 250 | –
41 | Cc1cc(-n2ncc(=O)[nH]c2=O)cc(C)c1S(=O)(=O)N(C)Cc1ccccc1 | 60 | –
42 | O=c1cnn(-c2ccc(S(=O)(=O)N(Cc3ccccc3)Cc3ccccc3)c(Cl)c2)c(=O)[nH]1 | > 250 | –
43 | COc1ccc(NS(=O)(=O)c2c(C)cc(-n3ncc(=O)[nH]c3=O)cc2C)cc1 | > 250 | –
44 | Cc1cc(-n2ncc(=O)[nH]c2=O)cc(Cl)c1S(=O)(=O)N1CCSCC1 | 120 | –

Row | Structure (SMILES) | minimal effective concentration (Eimeria tenella [1]) [µg/mL] | other results
45 | CCCN(C)S(=O)(=O)c1ccc(-n2ncc(=O)[nH]c2=O)cc1Cl | 250 | –
46 | CN(Cc1ccccc1)S(=O)(=O)c1ccc(-n2ncc(=O)[nH]c2=O)cc1Cl | – | MEC (Gallus gallus [12]): 60 p.p.m.
47 | O=c1cnn(-c2ccc(S(=O)(=O)N3CCSC3)c(Cl)c2)c(=O)[nH]1 | > 120 | –
48 | O=c1cnn(-c2cc(Cl)c(Cl)c(Cl)c2)c(=O)[nH]1 | 4 | –
49 | CCN(C)S(=O)(=O)c1ccc(-n2ncc(=O)[nH]c2=O)cc1Cl | 120 | –
50 | CC(C)(C)CC(C)(C)NS(=O)(=O)c1ccc(-n2ncc(=O)[nH]c2=O)cc1 | > 120 | –
51 | O=c1cnn(-c2ccccc2)c(=O)[nH]1 | 500 | half-life [3]: 8 h
52 | C=CCN(C)S(=O)(=O)c1ccc(-n2ncc(=O)[nH]c2=O)cc1Cl | 60 | –
53 | O=c1cnn(-c2ccc(S(=O)(=O)Nc3c(F)c(F)c(F)c(F)c3F)c(Cl)c2)c(=O)[nH]1 | > 60 | –
54 | CN(C1CCCC1)S(=O)(=O)c1ccc(-n2ncc(=O)[nH]c2=O)cc1Cl | > 120 | –
55 | Cc1cc(-n2ncc(=O)[nH]c2=O)ccc1S(=O)(=O)N1CCOCC1 | – | Plasma level (Gallus gallus [2]): 3.1 µg/mL; MEC (Gallus gallus [13]): 15 p.p.m.; half-life [3]: 1.1 h; minimal effective concentration (Eimeria acervulina [4]): 30 µg/mL; minimal effective concentration (Eimeria tenella [5]): 15 µg/mL
56 | O=c1cnn(-c2ccc(S(=O)(=O)Nc3cccc(Cl)c3)c(Cl)c2)c(=O)[nH]1 | > 500 | –
57 | CCCN(C)S(=O)(=O)c1c(C)cc(-n2ncc(=O)[nH]c2=O)cc1C | 120 | –
58 | Cc1cc(-n2ncc(=O)[nH]c2=O)cc(C)c1S(=O)(=O)Cl | 250 | –
59 | O=C1CCN(S(=O)(=O)c2ccc(-n3ncc(=O)[nH]c3=O)cc2Cl)CC1 | > 250 | –
60 | O=c1cnn(-c2ccc(S(=O)(=O)N3CCOCC3)c(Cl)c2)c(=O)[nH]1 | 30 | Plasma level (Gallus gallus [2]): 1.9 µg/mL; half-life [3]: 2.1 h; minimal effective concentration (Eimeria acervulina [4]): 120 µg/mL; minimal effective concentration (Eimeria tenella [5]): 30 µg/mL
61 | O=c1cnn(-c2ccc(S(=O)(=O)NCc3ccccc3Cl)c(Cl)c2)c(=O)[nH]1 | > 250 | –
62 | Cc1cc(C)cc(-n2ncc(=O)[nH]c2=O)c1 | 30 | Plasma level (Gallus gallus [2]): 8.1 µg/mL; half-life [3]: 6 h; Plasma level (Gallus gallus [6]): 22.4 µg/mL; half-life [7]: 12 h
63 | Cc1cc(Cl)cc(-n2ncc(=O)[nH]c2=O)c1 | 15 | Plasma level (Gallus gallus [6]): 21.7 µg/mL; half-life [7]: 20 h
64 | C=CCN(C)S(=O)(=O)c1ccc(-n2ncc(=O)[nH]c2=O)cc1C | 120 | –
